Assay outcomes from PubChem BioAssay.
In the library only some 4.3% were active in any assay of this set; here they are far more common.
ALR inh: human ALR oxidase inhibition via reduced H2O2. purified ALR, DTT oxidation, H2O2 HRP-luminol luminescence. inhibition, % (concentration not given with the values). AID 485317. actives 3.8% (n = 290,000). P55789;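 active = mean replicate inhibition above about 79%, with every replicate also reaching it, limit read from the data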
Rin1-Abl PPI inh: blocks binding of human Rin1 to Abl | P00519+Q13671 | TR-FRET Rin1/Abl binding, biochemical | inhibition, % at 7.35 µM | actives 0.4% (n = 360,000) | AID 588664; in the data active = inhibition above about 5%, passing the limit was not always enough
UBC9 SUMO inh: inhibitors of human SUMOylation (UBC9). P63279. HTRF SUMOylation assay, SAE1/SAE2 + UBC9, in vitro. inhibition, % at 35 µM. actives 0.36% (n = 290,000). AID 2006; in the data active = inhibition above about 50%, passing the limit was not always enough
Target sequence (P63279 whole entry, looked up): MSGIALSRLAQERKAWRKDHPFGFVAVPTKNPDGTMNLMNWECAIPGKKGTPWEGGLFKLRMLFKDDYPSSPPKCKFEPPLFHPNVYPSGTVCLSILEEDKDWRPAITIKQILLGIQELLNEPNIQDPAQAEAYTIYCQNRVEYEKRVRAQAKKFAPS
RBBP9 inh: human RBBP9 hydrolase inhibition; inhibition, % at 7.94 µM; O75884; recombinant RBBP9, FP-Rh probe fluorescence polarization; actives 0.2% (n = 220,000); AID 1515;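 active = inhibition above the campaign mean of all tested compounds plus 3 SD, cut at about 14% in these data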
Target sequence (O75884 whole entry, looked up): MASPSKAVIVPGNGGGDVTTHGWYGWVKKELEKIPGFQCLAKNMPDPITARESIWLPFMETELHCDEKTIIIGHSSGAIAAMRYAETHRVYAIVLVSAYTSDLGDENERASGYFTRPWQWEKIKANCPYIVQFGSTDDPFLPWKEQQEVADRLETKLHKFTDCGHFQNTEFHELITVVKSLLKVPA
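Material: RBBP9 protein. Amount: RBBP9 at 2.5 µM in dispensed solution, before mixing. Schedule: 30 min then 45 min, 25 °C. Medium: Tris buffer pH 8.0, NaCl, Pluronic. Measured by: fluorescence polarization. Measure: percent inhibition from mP, scaled between DMSO and no-protein wells. Replication: one well per compound.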
PREPL inhibitor: inhibits the human prolyl oligopeptidase-like enzyme. actives 0.68% (n = 320,000). inhibition, % at 5.96 µM. recombinant PREPL, fluorescence polarization activity-based probe. Q4J6C6; in the data active = inhibition above about 43%
UBC13 polyUb: blocks human UBC13 polyubiquitin chain formation | inhibition, % at 20 µM | actives 0.47% (n = 330,000) | TR-FRET | AID 485273 | P61088; in the data active = inhibition above about 45%, passing the limit was not always enough
Each line names hits and unclear results; the compound was inactive in the other large screens.

CN(C)C=Nc1ccc2nn(-c3ccccc3)nc2c1	UBC9 SUMO inh 60
Cc1ccc(CNS(=O)(=O)c2cn(C)c(=O)n(C)c2=O)cc1	none (no result: RBBP9 inh)
Cc1cc(C)c(S(=O)(=O)N2CCCCC2)c(C)c1N(C)S(=O)(=O)c1ccc(Cl)cc1	none
COc1ccc(OC)c(NC(=O)Nc2ccc3[nH]ccc3c2)c1	UBC13 polyUb inconclusive (no result: UBC9 SUMO inh, RBBP9 inh)
OC(CNCC1CCCO1)Cn1c2ccccc2c2ccccc21 (centres undefined)	none
Cc1cc(C)c2c(=O)n(-c3ccccc3)[nH]c2n1	ALR inh 99
COc1cc(/C=N/Nc2cccc3cccnc23)cc(OC)c1O	none
Cc1c(C(=O)N(C)C)c2ccc(Cl)cc2n1O	ALR inh 98.5
COc1ccc([N+](=O)[O-])cc1NC(=O)CSc1nc(C)cc(C)n1	none (no result: ALR inh)
Cc1c(NC(=O)OCCNC(=O)Nc2ccccc2)sc(=S)n1C	ALR inh 98.3
CC(=O)Nc1ccc(OCC(O)CN2CCN(c3cc(Cl)ccc3C)CC2)cc1 (centres undefined)	none
Oc1ccc(C[C@@H]2CNCCN2CCc2cc(C(F)(F)F)cc(C(F)(F)F)c2)cc1	none (no result: UBC9 SUMO inh, RBBP9 inh)
CCNc1nc(NCC)n2c(SCC(=O)Nc3ccc(NC(C)=O)cc3)nnc2n1	ALR inh 98 (no result: UBC9 SUMO inh, RBBP9 inh)
CC1(C)CC(=O)C(C(=O)C2CCN(S(=O)(=O)c3ccccc3)CC2)C(=O)C1	none
O=C(N/N=C/c1ccc(-c2ccc(Cl)c(C(=O)O)c2)o1)c1cc2c(ccc3ccccc32)o1	UBC9 SUMO inh 51
Nc1nc(N2CCN(C(=O)c3ccco3)CC2)nc2ccc(Br)cc12	none
Nc1c(C(=O)Nc2ccccc2F)sc2nc(-c3ccco3)ccc12	UBC9 SUMO inh 57.4
Cc1cc(C)cc(NC(=O)C2C3C=CC4(O3)C2C(=O)N(CCCN(C)C)C4C(=O)NC2CCCC(C)C2C)c1 (centres undefined)	none (no result: RBBP9 inh)
CC1(C2CCC3C4CCC5CC6(CCC5(C)C4C(=O)CC32C)OCCO6)OCCO1 (centres undefined)	none (no result: ALR inh, UBC9 SUMO inh, RBBP9 inh, PREPL inhibitor, UBC13 polyUb)
COc1ccccc1-c1cc2nc(-c3ccccc3)cc(N3CCN(C(=O)c4ccco4)CC3)n2n1	none (no result: ALR inh, UBC9 SUMO inh, RBBP9 inh, PREPL inhibitor, UBC13 polyUb)
O=C(COc1cccc(Cl)c1)Nc1ccccc1N1CCCCC1	none (no result: ALR inh, UBC9 SUMO inh, RBBP9 inh)
Cc1cccc(NC(=O)CSCc2cc(=O)n3nc(C4CC4)sc3n2)c1	ALR inh 98.3 (no result: RBBP9 inh)
O=S(=O)(c1cccc(-c2nnc(SCc3nc4ccccc4s3)o2)c1)N1CCOCC1	ALR inh 98
COc1ccc(/C=C/C(=O)OCC(=O)NC2CC2)c(OC)c1	none (no result: UBC9 SUMO inh, RBBP9 inh)
CC(=O)Oc1ccc(-c2cc3ccc(OC(C)=O)cc3oc2=O)cc1	none (no result: UBC9 SUMO inh, RBBP9 inh)
O=C(CCc1c[nH]c2ccccc12)NCC1COc2ccccc2O1 (centres undefined)	none
CN(CCOc1ccccc1)C(=O)c1ccc(F)c(S(=O)(=O)N2CCOCC2)c1	none (no result: UBC9 SUMO inh, RBBP9 inh)
CCOc1cc(/C=N/NC(=O)N/N=C/c2ccc(O)c(OCC)c2)ccc1O	ALR inh 98.8 (no result: Rin1-Abl PPI inh, UBC9 SUMO inh, RBBP9 inh)
CC[n+]1c(/C=C/c2ccc(N(C)C)cc2)ccc2ccccc21	ALR inh 98.4 (no result: UBC13 polyUb)
COc1cccc(C=O)c1OCCCOc1cccc2cccnc12	ALR inh 97 (no result: RBBP9 inh)
Oc1c(Cl)cc(Cl)cc1C=Nc1ccc2c(c1)OCCO2	none
Cc1ncsc1CCC(=O)N1CCCC(Nc2ccc(C(C)C)cc2)C1 (centres undefined)	ALR inh 86 (no result: RBBP9 inh)
CCn1c(SCc2cccc(F)c2)nc2c(c1=O)SCC2	ALR inh 97
O=C(Nc1cc(Cl)ccc1-n1cncn1)c1cc(S(=O)(=O)N2CCOCC2)ccc1F	none (no result: RBBP9 inh)
COc1ccc(-c2nn(-c3ccccc3)cc2CO)cc1	none
CCc1cc2c3c([nH]c2cc1S(=O)(=O)NCCCOC)CC(C)(C)CC3=O	none (no result: RBBP9 inh)
O=C1OC(Nc2ccc3c(c2)OCO3)c2ccccc21 (centres undefined)	ALR inh 99
CC(NC(=O)C(=O)N/N=C/c1ccccc1)c1ccccc1 (centres undefined)	none
C/C(CC(=O)Nc1ccc2c(c1)OCCO2)=N\NC(=O)COc1ccc(C)cc1Br	none (no result: RBBP9 inh)
O=C1C=CC(=C(c2ccc(O)cc2)c2ccc(O)cc2)C=C1	ALR inh 98.7 (no result: UBC9 SUMO inh, RBBP9 inh)
Cc1cccc(N2CCN(c3ccc(NC(=O)/C=C(/C(=O)O)c4ccccc4)cc3)CC2)c1	ALR inh 96
COc1ccc(-c2nc(CSCC(=O)NC3CCN(Cc4ccccc4)CC3)c(C)o2)cc1OC	ALR inh 98.9 (no result: UBC9 SUMO inh, RBBP9 inh)
